Rows were chosen to be rich in hits. Some 1.6% of all compounds tested hit in one or more screens of this group.
SKN-1 block: suppressors of acrylamide-induced Pgst-4::GFP reporter in worms, primary screen, SKN-1 inhibitor project, whole organism, uHTS, GFP/RFP fluorescence ratio, strain VP596; AID 624304, 2012; inhibition, % at 21.8 µM; C. elegans VP596 Pgst-4::GFP/RFP ratio, 24 h; actives 0.49% (n = 360,000);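 active = interference check ratio from 0.5 to 1.5 plus GFP to RFP signal ratio inhibition reaching or exceeding a fixed threshold, cut at about 30% in these data, passing the limit was not always enough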
Tb MetRS inh: T. brucei MetRS inhibitors, primary screen, biochemical, luminescence; inhibition, % at 11.9 µM; actives 0.4% (n = 360,000); purified T. brucei MetRS, ATP depletion, Kinase-Glo luminescence; methionyl-tRNA synthetase (Trypanosoma brucei brucei);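 active = inhibition above a per-plate cutoff of the control wells' mean inhibition plus 3 SD, cut at about 5.5% in these data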;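 also: 0% = DMSO wells median and 100% = median of wells with control inhibitor compound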
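Material: parasite MetRS enzyme / Replication: singlicate, one well per compound / Signal: luminescence of leftover ATP / Schedule: 2 h aminoacylation at 25 °C after 15 min preincubation / Medium: HEPES-MgCl2-KCl buffer plus DTT, spermine, BSA, pyrophosphatase / Doses: 11.9 µM single point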
Rin1 Abl inh: inhibitors of Rin1-Abl protein binding, primary screen, biochemical, TR-FRET. Tyrosine-protein kinase ABL1 (Homo sapiens) + Ras and Rab interactor 1 (Homo sapiens), …. inhibition, % at 7.35 µM. actives 0.4% (n = 360,000). AID 588664, 2011; in the data active = inhibition above about 5%, passing the limit was not always enough
Target sequence (P00519 whole entry, looked up): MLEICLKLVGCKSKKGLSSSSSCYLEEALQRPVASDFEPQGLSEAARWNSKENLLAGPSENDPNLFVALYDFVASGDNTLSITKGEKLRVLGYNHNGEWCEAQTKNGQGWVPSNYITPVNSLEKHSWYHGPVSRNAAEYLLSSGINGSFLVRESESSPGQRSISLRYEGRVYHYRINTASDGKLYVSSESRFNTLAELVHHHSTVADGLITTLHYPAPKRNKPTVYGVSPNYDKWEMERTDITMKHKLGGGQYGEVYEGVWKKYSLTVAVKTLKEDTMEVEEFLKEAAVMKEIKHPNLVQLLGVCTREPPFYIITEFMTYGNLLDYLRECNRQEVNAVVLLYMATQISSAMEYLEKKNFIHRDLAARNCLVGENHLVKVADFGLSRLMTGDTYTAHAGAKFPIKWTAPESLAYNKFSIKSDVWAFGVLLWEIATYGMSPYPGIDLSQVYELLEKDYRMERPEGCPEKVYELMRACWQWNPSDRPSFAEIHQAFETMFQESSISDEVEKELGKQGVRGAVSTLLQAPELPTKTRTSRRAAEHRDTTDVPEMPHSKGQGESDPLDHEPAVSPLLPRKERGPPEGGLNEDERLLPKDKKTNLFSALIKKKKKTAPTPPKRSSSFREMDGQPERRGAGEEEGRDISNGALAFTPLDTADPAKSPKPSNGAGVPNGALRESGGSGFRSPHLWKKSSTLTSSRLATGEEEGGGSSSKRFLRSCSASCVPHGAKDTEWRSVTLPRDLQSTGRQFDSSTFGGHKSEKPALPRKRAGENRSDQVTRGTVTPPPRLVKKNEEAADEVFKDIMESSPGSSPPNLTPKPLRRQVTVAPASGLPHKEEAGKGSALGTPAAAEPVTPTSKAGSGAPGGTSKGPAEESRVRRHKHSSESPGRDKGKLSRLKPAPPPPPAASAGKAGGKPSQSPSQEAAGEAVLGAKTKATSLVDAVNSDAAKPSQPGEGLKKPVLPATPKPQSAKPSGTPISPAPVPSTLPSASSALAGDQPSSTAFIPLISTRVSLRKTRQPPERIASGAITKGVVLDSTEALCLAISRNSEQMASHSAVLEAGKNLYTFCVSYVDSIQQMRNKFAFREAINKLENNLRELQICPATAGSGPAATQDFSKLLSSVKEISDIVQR
Target sequence (Q13671 whole entry, looked up): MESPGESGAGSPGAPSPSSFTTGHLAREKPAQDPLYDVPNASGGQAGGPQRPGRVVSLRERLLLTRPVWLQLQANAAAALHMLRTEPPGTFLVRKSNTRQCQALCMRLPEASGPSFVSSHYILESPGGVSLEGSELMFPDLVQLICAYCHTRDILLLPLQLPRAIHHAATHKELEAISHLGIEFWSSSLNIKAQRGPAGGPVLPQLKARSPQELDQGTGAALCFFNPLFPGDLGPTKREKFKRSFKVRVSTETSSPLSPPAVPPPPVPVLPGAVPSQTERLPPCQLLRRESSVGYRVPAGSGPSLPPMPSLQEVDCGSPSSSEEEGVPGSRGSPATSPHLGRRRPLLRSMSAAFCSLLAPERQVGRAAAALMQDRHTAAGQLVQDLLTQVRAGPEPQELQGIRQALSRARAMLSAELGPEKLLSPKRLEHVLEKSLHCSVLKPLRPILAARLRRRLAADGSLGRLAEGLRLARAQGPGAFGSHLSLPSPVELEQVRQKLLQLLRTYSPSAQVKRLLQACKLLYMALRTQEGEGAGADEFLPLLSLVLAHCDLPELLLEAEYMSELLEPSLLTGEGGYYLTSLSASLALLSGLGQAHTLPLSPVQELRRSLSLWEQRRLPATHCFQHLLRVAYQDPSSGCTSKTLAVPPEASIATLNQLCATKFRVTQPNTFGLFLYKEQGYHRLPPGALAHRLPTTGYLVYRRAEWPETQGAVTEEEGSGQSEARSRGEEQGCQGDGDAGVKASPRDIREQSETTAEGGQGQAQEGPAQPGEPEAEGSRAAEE
MT1-MMP act inh: blockers of MT1-MMP proenzyme processing, primary screen, HT1080 RFP-PRO-GFP cells, GFP/RFP fluorescence; Matrix metalloproteinase-14 (Homo sapiens), P50281; GFP/RFP ratio fluorescence, overnight; percent of plate control window, DMSO zero; GFP/RFP ratio change, % at 20 µM; actives 0.061% (n = 360,000);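 active = GFP/RFP ratio change of at least 30% with cell ATP level not reduced by more than half and red fluorescence within 50% of control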
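Material – HT1080 RFP-PRO-GFP cells · Control set – DMSO wells and RFP-L50D-GFP cells · Incubation – overnight cell settling, then overnight compound exposure, 37 °C, 5% CO2 · Compound dosing – single-point 20 µM compound, 1% DMSO · Read-out – GFP/RFP fluorescence ratio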
Arr AP2 block: inhibitors of beta-arrestin/AP2 binding, primary screen, biochemical, GPCR trafficking, flow cytometry; AID 504490, 2011; inhibition, % at 10 µM; beta-arrestin 1 C-terminal peptide binding to AP2 beta2-adaptin appendage (human); FITC-arrestin peptide / GST-AP2 beads; AP2 beta2 appendage carries R879A mutation; actives 0.31% (n = 340,000);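 active = inhibition above a set limit, near 3 SD of compounds lacking own fluorescence, cut at about 54% in these data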;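 also: plate controls were DMSO wells for no effect and 5 µM unlabelled arrestin peptide for full effect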
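Assay system: GST-AP2 R879A bound to glutathione beads, E. coli-expressed; Medium: PBS with 0.05% Tween 20 and 0.1% BSA; Also added: fluorescein-tagged arrestin peptide at 50 nM final; Timing: 12 min plus 1 h, RT; Measured by: flow cytometry, FL1 (488/535 nm); Evaluation: percent drop in bead-associated FITC signal.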
* hit, by the source's call; x = no result given.

SMILES | SKN-1 block | Tb MetRS inh | Rin1 Abl inh | MT1-MMP act inh | Arr AP2 block
CCC(C)(C)c1nnc(NC(=O)CCC2CCCCC2)s1 | 36* | 0 | -1 | 4 | 16
O=C1CCCc2c1[nH]c1ccccc21 | -4 | 0 | 4 | 6 | 16
CCCS(=O)(=O)NC(=O)C1(C)CCN(C(=O)c2ccc3c(c2)OCO3)C1 (stereo not given) | 9 | 0 | -1 | 2 | x
CC(C)NC(=O)N(C)C[C@H]1Oc2ccc(NC(=O)NC3CCCCC3)cc2C(=O)N([C@H](C)CO)C[C@@H]1C | 7 | 0 | 1 | 4 | x
COc1c(C(=O)Nc2nccs2)ccc2ccccc12 | 55* | 0 | 1 | 1 | 42
C#CCOCCOCCOCCNc1nc(N2CCN(C(=O)CCCCCCCCCCNC(=O)Cn3cc(CCCCCN)nn3)CC2)nc(N2CCN(C(=O)CCCCCCCCCCNC(=O)Cn3cc(CCCCCN)nn3)CC2)n1 | 16 | 0 | 13* | 6 | -4
O=C(NCc1cc(Cl)cc(Cl)c1)c1ccc2nc([C@@H]3O[C@H](CO)[C@H](O)[C@H](O)[C@H]3O)[nH]c2c1 | 0 | 4 | 2 | 2 | x
COc1ccccc1C(O)c1ncc(-c2cccc(C(F)(F)F)c2)[nH]1 (stereo not given) | 12 | 0 | 2 | 5 | x
Fc1ccc(C2Nc3cccc4cccc(c34)N2)cc1 | 2 | -1 | 2 | -3 | 31
COc1ccc(NC(=O)c2cc(-c3cc(F)ccc3OC(C)C)n[nH]2)cc1OC | 9 | 0 | -5 | -4 | x
C(#Cc1ccc2c(c1)COc1c3ccccc3nn1-2)c1ccccc1 | 37* | 0 | 2 | -12 | 30
CCC(C)CNC(=O)c1[nH]c(C(F)(F)F)nc1-c1ccccc1 (stereo not given) | 9 | -1 | 0 | 2 | x
CC(C)(C)c1ccc(C(=O)NNC(=S)NCc2ccco2)cc1 | 7 | -1 | 0 | 3 | -9
COc1cccc(-c2cnc(C(O)c3cc(C)cc(C)c3)[nH]2)c1 (stereo not given) | 31 | 0 | 4 | 1 | x
Fc1ccc(N2CCN(c3cnc4ccccc4n3)CC2)cc1 | 63* | -1 | 1 | 0 | -3
CCCCCCc1cc2cc(-c3nnc(-c4ccccc4O)o3)c(=O)oc2cc1O | 57* | -1 | 1 | -475 | 21
CC(=NNC(=S)N1CC2CCC(CC2)C1)c1ccncn1 | 7 | 0 | 3 | 5 | 26
CN1/C(=C\C(=O)Nc2cccc(Cl)c2)C(C)(C)c2ccccc21 | 50* | -1 | -1 | 8 | -1
O=C(CC1C(=O)NCCN1Cc1ccc(F)cc1)NCCOc1cccnc1 (stereo not given) | 16 | 0 | -2 | -4 | 4
CC1(C(=O)NS(=O)(=O)c2cccc(F)c2)CCN1C(=O)Cc1cccs1 (stereo not given) | 7 | 0 | 2 | -2 | x
O=C1/C(=C/N(C(=O)c2ccco2)c2ccc(Br)cc2)Sc2ccccc21 | 38* | 0 | -3 | 4 | 11
Clc1ccc2c(c1)c1cc(Cl)ccc1n2CN1CCOCC1 | 33* | 0 | 0 | 3 | 16
CN1CCc2c(sc3c2C(=O)NC(c2ccccc2)N3)C1 (stereo not given) | 47* | 0 | -2 | -12 | -7
Cc1ccc(S(=O)(=O)N2C[C@H]3[C@H]4C(=O)N(C)C(=O)[C@H]4CC(=O)[C@H]3[C@@H]2c2ccccc2F)cc1 | -3 | 0 | 3 | 3 | x
CC1(C(=O)NCc2cccc(Cl)c2)Cc2c(-c3cccc(C(N)=O)c3)ccnc2O1 (stereo not given) | 6 | 0 | 6 | 0 | x
SMILES | SKN-1 block | Tb MetRS inh | Rin1 Abl inh | MT1-MMP act inh | Arr AP2 block
Cc1ccccc1-c1cc(C(=O)N/N=C/c2cccnc2)c2ccccc2n1 | 15 | 3 | -2 | -5 | -5
Cc1cc2cc(CNC(=O)CCC(=O)O)ccc2n1C | 38* | 0 | 2 | 7 | 9
CCCCn1cnc2cc(NCc3cccc(OC)c3O)ccc21 | 30 | 3 | -7 | 13 | 32
Nc1ccc(N=Nc2ccccc2)cc1[N+](=O)[O-] | 57* | 0 | -3 | 6 | -12
CCCCn1c(N)c(N(CC(C)C)C(=O)CC(NC(=O)c2ccccc2Cl)c2ccccc2)c(=O)[nH]c1=O (stereo not given) | 4 | 0 | -1 | 3 | x
Brc1ccc(-c2nc(-c3ccccc3)no2)o1 | 79* | 0 | -5 | -5 | 6
N#Cc1ccccc1OCc1cn(CC(=O)c2ccc(O)cc2)nn1 | 4 | 0 | 0 | 0 | 5
N#C/C(=C/C1=C(N2CCOCC2)C(=C/c2ccc(Cl)cc2)/CC1)C(=O)Nc1ccccc1F | 44* | 0 | 1 | 8 | 4
O=C(/C(C=Nc1ccc(Br)cc1)=C(/O)c1ccco1)C(F)(F)F | 74* | 1 | 0 | -12 | 3
C/C(=N\NC(=O)c1ccc([N+](=O)[O-])cc1)c1c(O)cc(C)oc1=O | -3 | 0 | 3 | 3 | 2
Cc1cc2cc(CNC(=O)c3ccc(S(=O)(=O)N(C)C)cc3)ccc2n1C | 45* | -1 | -23 | 32 | 4
CCn1c(SCC(=O)Nc2nccs2)nnc1-c1cc2cccc(OC)c2o1 | 5 | 0 | 1 | 8 | -9
O=C(Oc1ccc(OC(=O)c2ccco2)c(S(=O)(=O)c2ccc(Br)cc2)c1)c1ccco1 | 36* | 0 | -1 | 7 | 1
Cc1cc(OCc2cccc(Cl)c2)c(C)cc1CN1CCOCC1 | 72* | 0 | -2 | -2 | -12
Brc1ccc(-c2nc(-c3cccnc3)no2)o1 | 52* | 0 | 0 | -6 | 8
CN(C(=S)NC(=O)C1CCCC1)c1ccccc1 | 23 | 0 | 1 | 2 | x
O=C(NCCN1C(=O)C2C3C=CC(C3)C2C1=O)Nc1ccccc1O (stereo not given) | 38* | 0 | -5 | 1 | -2
c1csc(-c2cn3ccc4ccccc4c3n2)c1 | 39* | -1 | 4 | 1 | -5
O=[N+]([O-])c1cc(S(=O)(=O)N2CCCC2)ccc1N/N=C/c1cccs1 | 36* | 0 | 3 | 9 | 26
O=C(CCN1C(=O)/C(=C/c2ccccc2Cl)SC1=S)Nc1ccccc1C(=O)O | 39* | -1 | 0 | 2 | -10
O=C(COC(=O)c1ccc(Cl)nc1)Nc1ccc2ccccc2c1 | 47* | 0 | 0 | 5 | 0
CCC/C=C/c1ccc(CN2C(C(C)C)C(=O)N(Cc3cn(CCC4OCCO4)nn3)CCS2(=O)=O)cc1 (stereo not given) | -3 | -1 | -5 | 2 | x

Source: PubChem BioAssay (several laboratories)
